According to ChEMBL document CHEMBL1142845, “Synthesis, stability, and implications of phosphothioate agonists of sphingosine-1-phosphate receptors” (Bioorg Med Chem Lett, 2005):
pEC50: −log10 of the molar value. “And” between values parts separate entries of the source, which are not always exact repeats. Equal values may be shown once.

Assay: Effective concentration required for [35S]GTP-gamma-S binding towards Sphingosine 1-phosphate receptor G-protein complex expressed in HEK293T cells
Type: functional, cell-based, Homo sapiens
Conditions: hek-293t
In short: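 Agonist-stimulated [35S]GTPγS binding was measured on individual S1P receptor–G-protein complexes overexpressed in HEK293T cells. EC50 values were taken from ligand-dependent binding, and efficacy was expressed as a percentage of the S1P maximal effect at each receptor.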

pEC50	SMILES
5.77 and 6.31	CCCCCCCCc1ccc(NC(=O)[C@@H](N)[C@@H](C)O)cc1
6.04 and 5.55 and 5.06	CCCCCCCCc1ccc(CC[C@@H](N)CO)cc1
7.70	CCCCCCCCc1ccc(NC(=O)[C@@H](N)[C@@H](C)OP(=O)(O)O)cc1
